Experimental data from different studies.
Lines come from different studies, so protocols differ.
PIK3CA: Phosphatidylinositol 4,5-bisphosphate 3-kinase catalytic subunit alpha isoform (PIK3CA, Homo sapiens, UniProt P42336)
PIK3CA I800L: Phosphatidylinositol 4,5-bisphosphate 3-kinase catalytic subunit alpha isoform (PIK3CA, Homo sapiens, UniProt P42336, I800L)
PIK3CA M1043I: Phosphatidylinositol 4,5-bisphosphate 3-kinase catalytic subunit alpha isoform (PIK3CA, Homo sapiens, UniProt P42336, M1043I)
PIK3CA C420R: Phosphatidylinositol 4,5-bisphosphate 3-kinase catalytic subunit alpha isoform (PIK3CA, Homo sapiens, UniProt P42336, C420R)
PIK3CA E545A: Phosphatidylinositol 4,5-bisphosphate 3-kinase catalytic subunit alpha isoform (PIK3CA, Homo sapiens, UniProt P42336, E545A)
PIK3CA H1047Y: Phosphatidylinositol 4,5-bisphosphate 3-kinase catalytic subunit alpha isoform (PIK3CA, Homo sapiens, UniProt P42336, H1047Y)
PIK3CA Q546K: Phosphatidylinositol 4,5-bisphosphate 3-kinase catalytic subunit alpha isoform (PIK3CA, Homo sapiens, UniProt P42336, Q546K)

COc1ccnn2ncc(-c3ccnc(N(C)C)n3)c12  remaining binding (PIK3CA; binding; 1 µM): 100%
O=C(NCCCN1CCOCC1)c1ccc(Nc2ncc(Cl)c(-c3ccc(Cl)s3)n2)cc1  remaining binding (PIK3CA I800L; binding, competition with immobilised ligand; 1 µM): 85%
c1cncc(-c2cccc(Nc3nccc(NC4CCCCC4)n3)c2)c1  remaining binding (PIK3CA M1043I; binding, competition with immobilised ligand; 10 µM): 84%
CN(CCCC(F)(F)F)c1nccc(-c2cnn3ncccc23)n1  remaining binding (PIK3CA; binding; 1 µM): 100%
COc1cnc(Nc2cccc(S(N)(=O)=O)c2)nc1N1CCN(c2ccccc2)C(=O)C1  remaining binding (PIK3CA C420R; binding, competition with immobilised ligand; 1 µM): 95%
O=C(NCC1CCOCC1)c1n[nH]cc1NC(=O)c1c(F)cccc1F  remaining binding (PIK3CA M1043I; binding, competition with immobilised ligand; 1 µM): 100%
CN(c1nccc(-c2cnn3ncccc23)n1)C1CC1  remaining binding (PIK3CA E545A; binding; 1 µM): 100%
O=C(NCc1ncc(C(F)(F)F)cc1Cl)c1ccc2c(c1)C1(CCS(=O)(=O)CC1)[C@@H](C1CC1)N2S(=O)(=O)c1ccc(F)cc1  remaining binding (PIK3CA I800L; cell-free assay, competition with immobilised ligand; 1 µM): 78%
Cc1cnn2ncc(-c3ccnc(N(C)C)n3)c2c1  remaining binding (PIK3CA E545A; binding; 1 µM): 100%
CN1CCN(c2ccc(Nc3nccc(-c4cccc([N+](=O)[O-])c4)n3)cc2C(F)(F)F)CC1  remaining binding (PIK3CA C420R; binding; 10 µM): 53%
COc1cc(-c2cn(C3CCc4ccccc4N(CC(F)(F)F)C3=O)nn2)ccc1-n1ccc(C)n1 (stereo not drawn)  remaining binding (PIK3CA I800L; cell-free assay, competition with immobilised ligand; 1 µM): 76%
O=C(c1ccc(Nc2ncc(Cl)c(-c3cc4ccccc4s3)n2)cc1)N1CCC(N2CCCC2)CC1  remaining binding (PIK3CA H1047Y; binding, competition with immobilised ligand; 1 µM): 70%
C[C@@H](c1ccc(-n2cnc3c(N)ncnc32)cc1)N1CCc2nn(C)c(Cc3ccccc3)c2C1=O  remaining binding (PIK3CA Q546K; binding, competition with immobilised ligand; 0.1 µM): 77%
O=C(NS(=O)(=O)c1ccc(NCC2CCOCC2)c([N+](=O)[O-])c1)c1ccc(N2CCN(Cc3ccc(C(F)(F)F)cc3-c3ccc(Cl)cc3)CC2)cc1Oc1cnc2[nH]ccc2c1  remaining binding (PIK3CA; cell-free assay, competition with immobilised ligand; 1 µM): 69%
Nc1ncc2c(n1)-c1c([nH]c3ccc(C#CC4CC4)cc13)CCCC2  remaining binding (PIK3CA; binding, competition with immobilised ligand; 1 µM): 90%
CS(=O)(=O)N1CCCC(NC(=O)[C@H](CCC2CCCCC2)NC(=O)c2ccc(CNc3ncnc4c3nnn4-c3ccccc3)cc2)C1 (stereo partly drawn)  remaining binding (Phosphatidylinositol 4,5-bisphosphate 3-kinase catalytic subunit alpha isoform (PIK3CA, Homo sapiens, UniProt P42336, E545K); cell-free assay, competition with immobilised ligand; 0.1 µM): 53%
CC1CCCN1c1nccc(-c2cnn3ncccc23)n1 (stereo not drawn)  remaining binding (PIK3CA; binding; 1 µM): 100%
CN(C)CC#Cc1ccc(OCCCc2sc(N3CCc4cccc(C(=O)Nc5nc6ccccc6s5)c4C3)nc2C(=O)O)c(F)c1  remaining binding (PIK3CA Q546K; cell-free assay, competition with immobilised ligand; 1 µM): 79%
CNC(=O)[C@@H]1CC[C@@H](n2c(-c3ccc4cnccc4c3)nc3ccc(C(=O)NCc4cccc(C(N)=O)c4)cc32)C1  remaining binding (Phosphatidylinositol 4,5-bisphosphate 3-kinase catalytic subunit alpha isoform (PIK3CA, Homo sapiens, UniProt P42336, E542K); binding, competition with immobilised ligand; 1 µM): 100%
COc1cccc(CNC(=O)c2nc3scc(COCc4ccc(C(=O)O)cc4)c3c(=O)[nH]2)c1  remaining binding (PIK3CA I800L; cell-free assay, competition with immobilised ligand; 1 µM): 77.2%
Cc1c(-c2ccccc2)oc2c(C(=O)OCCN3CCCCC3)cccc2c1=O  remaining binding (PIK3CA; cell-free assay, competition with immobilised ligand; 0.1 µM): 100%
O=C(c1ccc(Nc2ncc(Cl)c(-c3ccc(Cl)s3)n2)cc1)N1CCC(N2CCCC2)CC1  remaining binding (PIK3CA; binding, competition with immobilised ligand; 1 µM): 100%
N[C@@H]1CCN(c2nccc(-c3cnn4ncccc34)n2)C1  remaining binding (PIK3CA H1047Y; binding; 1 µM): 91%
C[C@@H]1CN(c2cc(-c3n[nH]c4ccc(OC5(C)CC5)cc34)ncn2)C[C@H](C)O1  remaining binding (Phosphatidylinositol 4,5-bisphosphate 3-kinase catalytic subunit alpha isoform (PIK3CA, Homo sapiens, UniProt P42336, H1047L); cell-free assay, competition with immobilised ligand; 0.1 µM): 87%
